The subject of assay [1] is Hsp90 client proteins (EGFR, Her2, C-Raf) and Hsp90 in A549 cells. Put plainly: Western blot for Hsp90 client proteins and Hsp90, A549 lysates. The format is cell-based. The conditions noted are these: for Hsp90 client levels: A549, 12 or 24 h. The procedure, abridged:
(§1)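 MCF7 (Advanced DMEM/F12, 2 mM L-glutamine) or A549 (F12K) cells, with 10% FBS and pen/strep at 37 °C, 5% CO2. […] M-PER lysates with protease/phosphatase inhibitors, 15 µg protein on reducing 10% gels, PVDF, HRP-chemiluminescence.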
(In general: Immunoblotting shows a protein as a band on a membrane.)

The test system of assay [2] is p-Akt and total Akt in A549 cells. Put plainly: Western blot for p-Akt and total Akt, A549 lysates. In kind it is cell-based. The conditions noted are these: A549, 2 to 12 h (Supplementary Figure 2).
Assay [3] relates to A549 lung cancer cell line. The assay is described as follows: Anti-proliferation. In kind it is cell-based. The conditions noted are these: 0.15 μM versus 1.7 μM.
The subject of assay [4] is MAPK pathway (EGFR, C-Raf, MEK, ERK, p-MEK, p-ERK) in A549 cells. The assay is described as follows: Western blot for MAPK pathway proteins, p-MEK and p-ERK, A549 lysates. In kind it is cell-based.
Assay [5] concerns Hsp90 luciferase refolding activity in PC3-MM2 cells. The assay is described as follows: Luciferase refolding assay. In kind it is cell-based. The conditions noted are these: 0–100 μM, 1 h. An outline of the steps:
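Heat-denatured luciferase: luciferase-expressing PC3-MM2 cells were heated 8–12 min at 50 °C in DMEM until luminescence was 1% of initial. They were added (60,000 cells/100 µL final) to test compound, 0–100 µM, 1% DMSO final, and incubated 1 h. Luciferin/CoA/ATP reagent (tricine pH 7.8) was added and luminescence read immediately (0.5 s). Refolding was normalized to 1% DMSO = 100%. Triplicate concentrations, dose-response curves.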

For assay [6], the target named is wild type B-Raf / c-Raf heterodimer in A549 cells (Homo sapiens, UniProt P15056). Put plainly: Co-immunoprecipitation of B-Raf, A549 lysates. In kind it is cell-based. The conditions noted are these: A549, 24 h, five-times IC50.
The subject of assay [7] is Hsp90 client proteins (EGFR, Her2, C-Raf) and Hsp90 in MCF7 cells. Put plainly: Western blot for Hsp90 client proteins and Hsp90, MCF7 lysates. In kind it is cell-based. The conditions noted are these: MCF7, 12 h. An outline of the steps:
as §1

Assay [8] relates to Her3 and wild-type B-Raf in A549 cells. Put plainly: Western blot for Her3 and wild-type B-Raf. The format is cell-based. The conditions noted are these: for Her3 and wild-type B-Raf levels, control compounds: A549, 12 and 24 h, five-times the reported IC50. The procedure, abridged:
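Cells harvested in cold PBS, lysed in M-PER with protease/phosphatase inhibitors, 15 µg protein resolved on reducing 10% gels, transferred to PVDF, immunoblotted for Her3 and B-Raf, HRP-chemiluminescent detection.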

In assay [9] the test system is A549 lung cancer cell line. The conditions noted are these: cited from earlier work.
Assay [10] has as its system Hsp90 client proteins and Hsp90. The assay is described as follows: Western blot for clients and Hsp90 with geldanamycin. The conditions noted are these: Supplementary Figure 1. The format is cell-based.
Setting [11] is: A549, 750 nM, 2 to 12 h, vs vehicle.

Sequence of wild type B-Raf / c-Raf heterodimer in A549 cells (P15056 whole entry, one chain of several): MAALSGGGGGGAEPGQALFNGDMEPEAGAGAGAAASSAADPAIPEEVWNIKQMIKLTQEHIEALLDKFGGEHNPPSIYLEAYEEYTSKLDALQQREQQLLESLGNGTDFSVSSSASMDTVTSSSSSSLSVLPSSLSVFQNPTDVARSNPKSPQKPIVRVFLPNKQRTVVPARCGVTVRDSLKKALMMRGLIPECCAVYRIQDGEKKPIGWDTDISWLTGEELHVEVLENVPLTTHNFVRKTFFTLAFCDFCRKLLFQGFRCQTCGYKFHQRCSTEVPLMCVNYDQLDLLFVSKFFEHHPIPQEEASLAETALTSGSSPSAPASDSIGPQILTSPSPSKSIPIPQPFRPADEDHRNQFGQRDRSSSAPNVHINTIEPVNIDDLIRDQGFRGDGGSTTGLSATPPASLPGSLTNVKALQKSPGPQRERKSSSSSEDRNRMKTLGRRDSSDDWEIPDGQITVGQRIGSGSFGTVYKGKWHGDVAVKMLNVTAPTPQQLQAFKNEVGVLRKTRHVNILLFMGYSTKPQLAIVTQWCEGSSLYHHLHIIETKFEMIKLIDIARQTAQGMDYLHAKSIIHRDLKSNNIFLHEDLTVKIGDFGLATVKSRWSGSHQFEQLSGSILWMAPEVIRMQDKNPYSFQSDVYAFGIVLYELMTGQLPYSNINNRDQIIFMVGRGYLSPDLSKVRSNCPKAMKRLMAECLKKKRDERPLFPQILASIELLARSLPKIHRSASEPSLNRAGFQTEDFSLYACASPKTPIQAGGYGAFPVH

`COc1cccc(-c2cc(NC(=O)Nc3cc4ccc(OC5CCN(C)CC5)c(C)c4oc3=O)ccc2OC)c1` [Compound 2, 1-(3′,6-dimethoxy-[1,1′-biphenyl]-3-yl)-3-(8-methyl-7-((1-methylpiperidin-4-yl)oxy)-2-oxo-2H-chromen-3-yl)urea]: the “Hsp90 client protein levels” value in assay [1] (A549, 12 h, low (half IC50) and high (five-times IC50) concentrations) was “unchanged”; in assay [7] (low (half IC50) and high (five-times IC50) concentrations), “unchanged”. The “p-Akt and total Akt levels” value in [2] is on record as “unaffected”. For the same compound, in [3], the “IC50 of 2 relative to IC50 of TAK-632” value is listed as “one tenth”. Also, the “EGFR and C-Raf levels” value in assay [4] (setting [11]) is reported as “remained constant”. Moreover, the “Total MEK and ERK levels” value in assay [4] (setting [11]) is listed as “remained constant”. For the same compound, the p-MEK levels entry in assay [4] (A549, 750 nM, 12 h) is “undetectable”. For the same compound, the “p-MEK and p-ERK levels” value was “significantly lower levels” in [4] (A549, 12 h, high concentration (five-times IC50, 750 nM)); “little effect” in assay [4] (A549, 12 h, low concentration (half IC50, 70nM)); “only slightly increased compared to 12 hours” in assay [4] (A549, 24 h, 750 nM). The “Inhibition of firefly luciferase re-maturation” value in assay [5] is listed as “does not inhibit”. Moreover, in [6], the “Dimerization of wild type B-Raf and c-Raf (co-immunoprecipitation)” value is “does not result in dimerization”. The “Her3 and wild-type B-Raf levels” value in assay [8] (A549, 24 h, five-times IC50) was “comparable to vehicle”.

Take `CCCS(=O)(=O)Nc1ccc(F)c(C(=O)c2c[nH]c3ncc(-c4ccc(Cl)cc4)cc23)c1F` [vemurafenib]: the “Activity against the A549 cell line” value in assay [9] (A549 expresses only wild-type B-Raf) was “relatively inactive”. Moreover, the “Her3 and wild-type B-Raf levels, control compounds” value in [8] is given as “little effect”.

For the compound `Cc1c(OC2CCN(C)CC2)ccc2cc(NC(=O)Nc3cccc(-c4ccccc4)c3)c(=O)oc12` [Compound 3, 1-([1,1′-biphenyl]-3-yl)-3-(8-methyl-7-((1-methylpiperidin-4-yl)oxy)-2-oxo-2H-chromen-3-yl)urea], in assay [1] (A549, 24 h, five-times IC50), the “Hsp90-dependent client protein levels” value is reported as “decreased levels” and the Hsp90 levels result was “constant levels”.

For `COC1=C2C[C@@H](C)C[C@H](OC)[C@H](O)[C@@H](C)/C=C(\C)[C@H](OC(N)=O)[C@@H](OC)/C=C\C=C(/C)C(=O)NC(=CC1=O)C2=O` [geldanamycin (GDA), geldanamycin], the Hsp90 client levels result in [10] is “decreased client levels”. In addition, the “Cellular levels of Hsp90” value in [10] (at concentrations that decreased clients) is recorded as “increased cellular levels of Hsp90”.

In the case of `CNC(=O)c1cc(Oc2ccc(NC(=O)Nc3ccc(Cl)c(C(F)(F)F)c3)cc2)ccn1` [sorafenib], in [8] (A549, sorafenib at five-times the reported IC50 (14 μM), 12 and 24 h), the Her3 levels entry is recorded as “time-dependent increase”.

Consider `COc1cccc(-c2cccc(NC(=O)Nc3cc4ccc(OC5CCN(C)CC5)c(C)c4oc3=O)c2)c1` [Compound 5, 1-(3′-methoxy-[1,1′-biphenyl]-3-yl)-3-(8-methyl-7-((1-methylpiperidin-4-yl)oxy)-2-oxo-2H-chromen-3-yl)urea], for which the Hsp90 client levels result in [1] (five-times IC50) is “did not result in decreased client levels”. The p-MEK levels entry in assay [4] (A549, 12 and 24 h, five-times IC50) is on record as “unchanged”. In [4] (A549, 12 h, five-times IC50), the p-ERK levels entry is listed as “decreased”. Moreover, in assay [4] (A549, 24 h, five-times IC50), the p-ERK levels result is listed as “comparable to vehicle”; the “p-MEK and p-ERK levels” value is given as “reestablished”.

With `Cc1c(OC2CCN(C)CC2)ccc2cc(NC(=O)Nc3ccccc3)c(=O)oc12` [Compound 1, 1-(8-methyl-7-((1-methylpiperidin-4-yl)oxy)-2-oxo-2H-chromen-3-yl)-3-phenylurea], the “Hsp90 client levels (EGFR, Her2, C-Raf)” value in [1] (A549, 12 h, high concentration (five-times IC50), vs vehicle) was “decreased levels”; in [7] (high concentration (five-times IC50), vs vehicle), “decreased levels”. Moreover, the Hsp90 levels result in [1] (A549, 12 h, low and high concentrations) is listed as “comparable to vehicle”; in assay [7] (low and high concentrations), “comparable to vehicle”.

With `COc1ccc(NC(=O)Nc2cc3ccc(OC4CCN(C)CC4)c(C)c3oc2=O)cc1-c1ccccc1` [Compound 4, 1-(6-methoxy-[1,1′-biphenyl]-3-yl)-3-(8-methyl-7-((1-methylpiperidin-4-yl)oxy)-2-oxo-2H-chromen-3-yl)urea], the Hsp90 client levels result in assay [1] (five-times IC50) was “did not result in decreased client levels”. The “p-MEK and pERK levels” value in assay [4] (A549, 12 h, five-times IC50, vs vehicle) is given as “decreased”. For the same compound, the “p-MEK and p-ERK levels” value in [4] (A549, 24 h, five-times IC50) is “reestablished”.

Take `N#Cc1c(Oc2ccc(F)c(NC(=O)Cc3cccc(C(F)(F)F)c3)c2)ccc2nc(NC(=O)C3CC3)sc12` [TAK-632]: the 50% inhibitory concentration (IC50) in assay [9] (read-out: IC50 value against A549 (reported), A549 lung cancer cell line) is 1700 nM. Moreover, in assay [8], the “Her3 and wild-type B-Raf levels, control compounds” value is on record as “remained unaffected”.

A word on the IC50: it is the point on the concentration scale where inhibition reaches its midpoint.
